{
  "source": "ChEMBL document CHEMBL4359902",
  "about": "“Development of novel chromeno[4,3-c]pyrazol-4(2H)-one derivates bearing sulfonylpiperazine as antitumor inhibitors targeting PI3Kα” (Eur J Med Chem, 2019)",
  "key": {"HCT-116 [1]": {"tested_on": "HCT-116", "assay": "Induction of apoptosis in human HCT116 cells assessed as viable cells at 1 uM measured after 24 hrs by annexin-v-FITC/propidium iodide staining based FACScan flow cytometry analysis (reference value: 78.5 %)", "assay_type": "functional", "conditions": "HCT-116, 24 h, read-out: Activity"}, "HCT-116 [2]": {"tested_on": "HCT-116", "assay": "Induction of apoptosis in human HCT116 cells assessed as early apoptotic cells at 0.25 uM measured after 24 hrs by annexin-v-FITC/propidium iodide staining based FACScan flow cytometry analysis (reference value: 10.0 %)", "assay_type": "functional"}, "HCT-116 [3]": {"tested_on": "HCT-116", "assay": "Cell cycle arrest in human HCT116 cells assessed as accumulation at S phase at 0.5 uM measured after 24 hrs by propidium iodide staining based flow cytometry analysis (reference value: 50.12 %)", "assay_type": "functional"}, "HCT-116 [4]": {"tested_on": "HCT-116", "assay": "Cell cycle arrest in human HCT116 cells assessed as accumulation at S phase at 1 uM measured after 24 hrs by propidium iodide staining based flow cytometry analysis (reference value: 50.12 %)", "assay_type": "functional"}, "HCT-116 [5]": {"tested_on": "HCT-116", "assay": "Induction of apoptosis in human HCT116 cells assessed as late apoptotic cells at 0.5 uM measured after 24 hrs by annexin-v-FITC/propidium iodide staining based FACScan flow cytometry analysis (reference value: 9.61 %)", "assay_type": "functional"}, "A549": {"tested_on": "A549", "assay": "Antiproliferative activity against human A549 cells assessed as reduction in cell viability after 48 hrs by MTT assay", "assay_type": "functional, cell-based", "conditions": "A549, 48 h"}, "[6]": {"target": "T1, Phosphatidylinositol 4,5-bisphosphate 3-kinase catalytic subunit alpha isoform (Homo sapiens, UniProt P42336)", "T1 sequence (P42336 whole entry, canonical isoform)": "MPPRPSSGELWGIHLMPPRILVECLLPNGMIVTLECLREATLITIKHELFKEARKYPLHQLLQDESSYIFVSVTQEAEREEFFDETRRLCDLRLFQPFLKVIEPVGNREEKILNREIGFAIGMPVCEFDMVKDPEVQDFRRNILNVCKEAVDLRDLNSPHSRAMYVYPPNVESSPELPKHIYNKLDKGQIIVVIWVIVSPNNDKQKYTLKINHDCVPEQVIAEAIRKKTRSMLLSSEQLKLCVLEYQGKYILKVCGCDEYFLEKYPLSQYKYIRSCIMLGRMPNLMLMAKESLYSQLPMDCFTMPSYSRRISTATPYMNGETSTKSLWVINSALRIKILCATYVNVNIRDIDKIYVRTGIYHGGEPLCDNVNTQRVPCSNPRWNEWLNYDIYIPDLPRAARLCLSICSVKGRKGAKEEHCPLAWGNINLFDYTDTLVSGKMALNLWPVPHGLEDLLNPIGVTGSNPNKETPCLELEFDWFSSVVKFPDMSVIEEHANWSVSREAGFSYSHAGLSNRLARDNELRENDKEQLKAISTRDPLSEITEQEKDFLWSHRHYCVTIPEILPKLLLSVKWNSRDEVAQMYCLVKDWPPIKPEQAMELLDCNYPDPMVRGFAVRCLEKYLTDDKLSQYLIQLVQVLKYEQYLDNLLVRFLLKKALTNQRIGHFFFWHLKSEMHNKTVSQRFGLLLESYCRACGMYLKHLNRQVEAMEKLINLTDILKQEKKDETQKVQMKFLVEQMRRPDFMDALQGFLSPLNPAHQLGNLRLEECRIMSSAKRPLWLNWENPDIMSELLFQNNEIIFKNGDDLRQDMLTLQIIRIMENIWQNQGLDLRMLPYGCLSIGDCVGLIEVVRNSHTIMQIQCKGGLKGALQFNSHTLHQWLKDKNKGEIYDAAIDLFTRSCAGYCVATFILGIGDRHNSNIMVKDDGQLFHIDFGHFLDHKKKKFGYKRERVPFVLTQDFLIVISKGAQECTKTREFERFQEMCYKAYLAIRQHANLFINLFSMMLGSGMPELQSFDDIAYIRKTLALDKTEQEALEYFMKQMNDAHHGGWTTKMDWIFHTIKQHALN", "assay": "Inhibition of PI3K-alpha in human HCT116 cells assessed as decrease in phosphorylated S6K protein expression level measured after 24 hrs by Western blot analysis", "assay_type": "cell-based", "how_it_was_run": "(§1)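 HCT-116 cells exposed for 24 h at 0.25, 0.5 and 1 μM, lysed in RIPA buffer, and analysed by SDS-PAGE/PVDF Western blot for p-Akt (Ser473) and p-S6K. β-actin internal control; densitometry mean ± SEM, n = 3.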"}, "[7]": {"target": "T1, Phosphatidylinositol 4,5-bisphosphate 3-kinase catalytic subunit alpha isoform", "assay": "Inhibition of PI3K-alpha in human HCT116 cells assessed as decrease in phosphorylated Akt protein expression level measured after 24 hrs by Western blot analysis", "assay_type": "cell-based", "how_it_was_run": "as §1"}, "HCT-116 [8]": {"tested_on": "HCT-116", "assay": "Cell cycle arrest in human HCT116 cells assessed as accumulation at G1 phase at 0.5 uM measured after 24 hrs by propidium iodide staining based flow cytometry analysis (reference value: 42.01 %)", "assay_type": "functional"}, "HCT-116 [9]": {"tested_on": "HCT-116", "assay": "Induction of apoptosis in human HCT116 cells assessed as necrotic cells at 0.25 uM measured after 24 hrs by annexin-v-FITC/propidium iodide staining based FACScan flow cytometry analysis (reference value: 1.87 %)", "assay_type": "functional"}, "[10]": {"target": "Serine/threonine-protein kinase mTOR (Homo sapiens, UniProt P42345)", "assay": "Inhibition of mTOR (unknown origin)"}, "[11]": {"target": "Phosphatidylinositol 4,5-bisphosphate 3-kinase catalytic subunit beta isoform (Homo sapiens, UniProt P42338)", "sequence (P42338 whole entry, canonical isoform)": "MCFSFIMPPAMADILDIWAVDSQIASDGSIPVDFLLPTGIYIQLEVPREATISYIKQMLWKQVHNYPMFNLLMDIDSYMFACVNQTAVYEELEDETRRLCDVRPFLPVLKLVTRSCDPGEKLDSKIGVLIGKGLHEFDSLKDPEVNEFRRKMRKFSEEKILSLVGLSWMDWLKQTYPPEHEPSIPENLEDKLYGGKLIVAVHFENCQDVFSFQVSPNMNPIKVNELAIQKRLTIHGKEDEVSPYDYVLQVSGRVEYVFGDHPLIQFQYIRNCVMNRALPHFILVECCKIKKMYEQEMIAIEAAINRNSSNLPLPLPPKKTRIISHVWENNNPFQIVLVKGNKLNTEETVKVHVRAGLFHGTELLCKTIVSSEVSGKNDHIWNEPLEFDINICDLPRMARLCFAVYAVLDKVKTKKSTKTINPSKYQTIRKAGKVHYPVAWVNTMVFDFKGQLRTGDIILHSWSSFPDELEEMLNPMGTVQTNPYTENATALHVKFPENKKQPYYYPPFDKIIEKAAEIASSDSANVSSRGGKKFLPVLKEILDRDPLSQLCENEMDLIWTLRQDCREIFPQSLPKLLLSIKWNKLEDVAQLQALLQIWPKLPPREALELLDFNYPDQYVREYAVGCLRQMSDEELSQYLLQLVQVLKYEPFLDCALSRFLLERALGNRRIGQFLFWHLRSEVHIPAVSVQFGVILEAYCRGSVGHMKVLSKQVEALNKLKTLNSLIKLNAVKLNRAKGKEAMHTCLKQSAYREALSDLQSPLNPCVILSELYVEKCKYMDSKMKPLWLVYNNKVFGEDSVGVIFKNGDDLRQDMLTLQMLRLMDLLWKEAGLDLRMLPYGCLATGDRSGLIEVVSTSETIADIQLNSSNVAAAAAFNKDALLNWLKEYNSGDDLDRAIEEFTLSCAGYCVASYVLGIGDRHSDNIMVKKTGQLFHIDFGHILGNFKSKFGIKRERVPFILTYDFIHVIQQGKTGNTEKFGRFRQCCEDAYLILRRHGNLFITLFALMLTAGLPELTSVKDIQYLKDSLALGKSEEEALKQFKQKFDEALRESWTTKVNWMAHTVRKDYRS", "assay": "Inhibition of PI3Kbeta (unknown origin) using diC8-PI(4,5)P2 as substrate incubated for 3 hrs in presence of ATP by fluorescence polarization assay", "how_it_was_run": "(§2)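 Fluorescence polarization competition assay, 10 μL reactions at pH 7: 2.5 mM MgCl₂, 5 mM HEPES, ATP, 10 mM DTT, 50 ng PI3K isoform, diC8-PI(4,5)P2 substrate. After 3 h at room temperature, reactions were chelator-quenched. Phosphoinositide binding protein and fluorophore-labelled tracer were added, then 1 h dark equilibration and polarization read.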"}, "Huh-7": {"tested_on": "Huh-7", "assay": "Antiproliferative activity against human HuH7 cells assessed as reduction in cell viability after 48 hrs by MTT assay", "assay_type": "functional, cell-based", "conditions": "Huh-7, 48 h"}, "HCT-116 [12]": {"tested_on": "HCT-116", "assay": "Cell cycle arrest in human HCT116 cells assessed as accumulation at G2 phase at 0.5 uM measured after 24 hrs by propidium iodide staining based flow cytometry analysis (reference value: 7.86 %)", "assay_type": "functional"}, "HCT-116 [13]": {"tested_on": "HCT-116", "assay": "Induction of apoptosis in human HCT116 cells assessed as decrease in Bcl-2 protein level measured after 24 hrs by Western blot analysis", "assay_type": "functional, cell-based", "how_it_was_run": "(§3)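 HCT-116 cells treated at 0.25, 0.5 and 1 μM for 24 h, lysed in RIPA buffer with PMSF. Proteins separated by SDS-PAGE (8% or 10%), transferred to PVDF and probed with primary antibodies and HRP secondaries. β-actin served as internal control; bands quantified as bar graphs.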"}, "HCT-116 [14]": {"tested_on": "HCT-116", "assay": "Induction of apoptosis in human HCT116 cells assessed as necrotic cells at 0.5 uM measured after 24 hrs by annexin-v-FITC/propidium iodide staining based FACScan flow cytometry analysis (reference value: 1.87 %)", "assay_type": "functional"}, "HCT-116 [15]": {"tested_on": "HCT-116", "assay": "Induction of apoptosis in human HCT116 cells assessed as late apoptotic cells at 1 uM measured after 24 hrs by annexin-v-FITC/propidium iodide staining based FACScan flow cytometry analysis (reference value: 9.61 %)", "assay_type": "functional"}, "HCT-116 [16]": {"tested_on": "HCT-116", "assay": "Induction of apoptosis in human HCT116 cells assessed as viable cells at 0.25 uM measured after 24 hrs by annexin-v-FITC/propidium iodide staining based FACScan flow cytometry analysis (reference value: 78.5 %)", "assay_type": "functional", "conditions": "HCT-116, 24 h, read-out: Activity"}, "HCT-116 [17]": {"tested_on": "HCT-116", "assay": "Induction of apoptosis in human HCT116 cells assessed as early apoptotic cells at 1 uM measured after 24 hrs by annexin-v-FITC/propidium iodide staining based FACScan flow cytometry analysis (reference value: 10.0 %)", "assay_type": "functional"}, "[18]": {"assay": "Cytotoxicity against human 293T cells", "assay_type": "cell-based", "conditions": "HEK-293T cells"}, "[19]": {"target": "T1, Phosphatidylinositol 4,5-bisphosphate 3-kinase catalytic subunit alpha isoform", "assay": "Inhibition of PI3Kalpha (unknown origin) using diC8-PI(4,5)P2 as substrate incubated for 3 hrs in presence of ATP by fluorescence polarization assay", "how_it_was_run": "as §2"}, "HCT-116 [20]": {"tested_on": "HCT-116", "assay": "Cell cycle arrest in human HCT116 cells assessed as accumulation at G2 phase at 1 uM measured after 24 hrs by propidium iodide staining based flow cytometry analysis (reference value: 7.86 %)", "assay_type": "functional"}, "HCT-116 [21]": {"tested_on": "HCT-116", "assay": "Induction of apoptosis in human HCT116 cells assessed as increase in cleaved caspase-9 protein level measured after 24 hrs by Western blot analysis", "assay_type": "functional, cell-based", "how_it_was_run": "as §3"}, "HCT-116 [22]": {"tested_on": "HCT-116", "assay": "Induction of apoptosis in human HCT116 cells assessed as viable cells at 0.5 uM measured after 24 hrs by annexin-v-FITC/propidium iodide staining based FACScan flow cytometry analysis (reference value: 78.5 %)", "assay_type": "functional", "conditions": "HCT-116, 24 h, read-out: Activity"}, "HCT-116 [23]": {"tested_on": "HCT-116", "assay": "Induction of apoptosis in human HCT116 cells assessed as early apoptotic cells at 0.5 uM measured after 24 hrs by annexin-v-FITC/propidium iodide staining based FACScan flow cytometry analysis (reference value: 10.0 %)", "assay_type": "functional"}, "HCT-116 [24]": {"tested_on": "HCT-116", "assay": "Cell cycle arrest in human HCT116 cells assessed as accumulation at G2 phase at 0.25 uM measured after 24 hrs by propidium iodide staining based flow cytometry analysis (reference value: 7.86 %)", "assay_type": "functional"}, "HCT-116 [25]": {"tested_on": "HCT-116", "assay": "Induction of apoptosis in human HCT116 cells assessed as necrotic cells at 1 uM measured after 24 hrs by annexin-v-FITC/propidium iodide staining based FACScan flow cytometry analysis (reference value: 1.87 %)", "assay_type": "functional"}, "HCT-116 [26]": {"tested_on": "HCT-116", "assay": "Cell cycle arrest in human HCT116 cells assessed as accumulation at S phase at 0.25 uM measured after 24 hrs by propidium iodide staining based flow cytometry analysis (reference value: 50.12 %)", "assay_type": "functional"}},
  "data": [
    {"compound": "O=c1oc2ccccc2c2nn(CN3CCN(S(=O)(=O)c4ccc(Cl)c([N+](=O)[O-])c4)CC3)cc12", "values": [
      {"measurement": "viability at 1 µM", "setting": "HCT-116 [1]", "value": 36.6, "unit": "%"},
      {"measurement": "Activity", "setting": "HCT-116 [2]", "value": 16.1, "unit": "%"},
      {"measurement": "Activity", "setting": "HCT-116 [3]", "value": 39.53, "unit": "%"},
      {"measurement": "Activity", "setting": "HCT-116 [4]", "value": 33.78, "unit": "%"},
      {"measurement": "Activity", "setting": "HCT-116 [5]", "value": 30.8, "unit": "%"},
      {"measurement": "IC50", "setting": "A549", "value": 60, "unit": "nM"},
      {"measurement": "inhibition", "setting": "[6]", "value": "Dose-dependent effect"},
      {"measurement": "inhibition", "setting": "[7]", "value": "Dose-dependent effect"},
      {"measurement": "Activity", "setting": "HCT-116 [8]", "value": 50.95, "unit": "%"},
      {"measurement": "Activity", "setting": "HCT-116 [9]", "value": 6.98, "unit": "%"},
      {"measurement": "IC50", "setting": "[10]", "value": 9380, "unit": "nM"},
      {"measurement": "IC50", "setting": "[11]", "value": 120, "unit": "nM"},
      {"measurement": "IC50", "setting": "Huh-7", "value": 90, "unit": "nM"},
      {"measurement": "Activity", "setting": "HCT-116 [12]", "value": 9.52, "unit": "%"},
      {"measurement": "Activity", "setting": "HCT-116 [13]", "value": "Dose-dependent effect"},
      {"measurement": "Activity", "setting": "HCT-116 [14]", "value": 6.04, "unit": "%"},
      {"measurement": "Activity", "setting": "HCT-116 [15]", "value": 36.9, "unit": "%"},
      {"measurement": "viability at 0.25 µM", "setting": "HCT-116 [16]", "value": 56, "unit": "%"},
      {"measurement": "Activity", "setting": "HCT-116 [17]", "value": 25.5, "unit": "%"},
      {"measurement": "CC50", "setting": "[18]", "value": 386000, "unit": "nM"},
      {"measurement": "IC50", "setting": "[19]", "value": 9, "unit": "nM"},
      {"measurement": "Activity", "setting": "HCT-116 [20]", "value": 8.09, "unit": "%"},
      {"measurement": "Activity", "setting": "HCT-116 [21]", "value": "Dose-dependent effect"},
      {"measurement": "viability at 0.5 µM", "setting": "HCT-116 [22]", "value": 46, "unit": "%"},
      {"measurement": "Activity", "setting": "HCT-116 [23]", "value": 17.1, "unit": "%"},
      {"measurement": "Activity", "setting": "HCT-116 [24]", "value": 10.73, "unit": "%"},
      {"measurement": "Activity", "setting": "HCT-116 [25]", "value": 1.04, "unit": "%"},
      {"measurement": "Activity", "setting": "HCT-116 [26]", "value": 42.4, "unit": "%"}
    ]}
  ]
}
